Experimental data as given in ChEMBL document CHEMBL1125569, “5-HT3 receptor antagonists. 1. New quinoline derivatives” (J Med Chem, 1992).

Key:
[1] = biological target: T1, Serotonin 3 (5-HT3) receptor (Rattus norvegicus, UniProt P35563+Q9JJ16); experiment: Ability to displace [3H]quipazine binding to 5-hydroxytryptamine 3 receptor sites in NG 108-15.; assay type: protein-complex assay
T1 sequence (P35563 whole entry): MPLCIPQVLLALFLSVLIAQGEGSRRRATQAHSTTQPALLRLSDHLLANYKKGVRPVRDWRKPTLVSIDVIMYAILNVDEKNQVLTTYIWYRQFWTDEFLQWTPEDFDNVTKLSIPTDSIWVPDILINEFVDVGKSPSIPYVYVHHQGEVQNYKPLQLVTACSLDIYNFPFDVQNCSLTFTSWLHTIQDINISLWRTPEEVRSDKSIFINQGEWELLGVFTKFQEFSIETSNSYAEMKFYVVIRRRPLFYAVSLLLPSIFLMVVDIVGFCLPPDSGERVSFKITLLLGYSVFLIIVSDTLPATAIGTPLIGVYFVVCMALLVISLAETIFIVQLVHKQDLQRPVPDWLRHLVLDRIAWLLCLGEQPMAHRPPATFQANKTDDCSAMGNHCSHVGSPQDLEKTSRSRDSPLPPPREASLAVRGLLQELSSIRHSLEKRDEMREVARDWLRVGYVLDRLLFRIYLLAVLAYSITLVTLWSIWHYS
T1 sequence (Q9JJ16 whole entry): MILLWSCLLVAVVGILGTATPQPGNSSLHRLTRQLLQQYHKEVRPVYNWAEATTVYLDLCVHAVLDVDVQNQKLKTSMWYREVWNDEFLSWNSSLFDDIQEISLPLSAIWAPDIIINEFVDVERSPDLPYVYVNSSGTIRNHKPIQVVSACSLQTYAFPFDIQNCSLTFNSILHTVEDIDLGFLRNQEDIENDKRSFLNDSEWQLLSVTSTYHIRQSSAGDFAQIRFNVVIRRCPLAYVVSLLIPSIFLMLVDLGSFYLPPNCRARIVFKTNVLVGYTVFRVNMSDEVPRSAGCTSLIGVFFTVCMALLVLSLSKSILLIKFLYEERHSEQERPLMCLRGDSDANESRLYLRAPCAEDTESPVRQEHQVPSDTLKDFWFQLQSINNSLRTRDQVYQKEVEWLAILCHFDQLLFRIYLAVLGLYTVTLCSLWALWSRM
Method in brief: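 Membranes from 3 × 10^6 NG 108-15 cells in 20 mM Tris-HCl pH 7.5 with 154 mM NaCl. Incubated with 2 nM [3H]quipazine and varying test concentrations, 37 °C for 60 min. Stopped with ice-cold buffer, then GF/C filtration and scintillation counting. Nonspecific binding defined with 10 μM MDL 72222. […] Mean ± SEM, n = 3.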

[2] = biological target: Serotonin 3 (5-HT3) receptor (Rattus norvegicus) (UniProt P35563+Q9JJ16); experiment: Inhibition of 5-HT induced bradycardia [Benzold-Jarisch (BJ) reflex test] in rats at 5 min administered intravenously; assay type: functional
Method in brief: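 Male Wistar rats (230–330 g) under urethane (1.25 g/kg ip), tracheal cannula. Blood pressure taken from the left carotid, heart rate from the pressure trace. Compounds given iv via jugular vein. Bezold-Jarisch reflex evoked by bolus iv 5-HT 30 μg/kg, with challenges every 12 min. ED50 is the dose halving 5-HT bradycardia, by linear regression, 4 rats.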

[3] = species on record: Rattus norvegicus; experiment: animal or person; assay type: functional; conditions: 5 min
[4] = biological target: T1, Serotonin 3 (5-HT3) receptor; experiment: Compound was evaluated for its ability to displace [3H]quipazine binding to 5-hydroxytryptamine 3 receptor sites in NG 108-15.; assay type: protein-complex assay

Row | Compound | Ki [1] [nM] | ED50 [2] [mg/kg] | ED50 [3] [mg/kg] | Ki [4] [nM]
1 | CN1C2CCC1CC(NC(=O)c1ccnc3ccccc13)C2 (stereo not drawn) | > 100 |  |  | 
2 | CN1C2CCC1CC(NC(=O)c1cc(=O)n(-c3ccccc3)c3ccccc13)C2 (stereo not drawn) | 63 |  |  | 
3 | CC(C)COc1cc(C(=O)OC2CC3CCC(C2)N3C)c2ccccc2n1 (stereo not drawn) | 0.44 | 0.24 |  | 
4 | Cc1nccn1CC1CCc2c(c3ccccc3n2C)C1=O (stereo not drawn) [ONDANSETRON] |  |  | 0.021 | 
5 | CCCCOc1cc(C(=O)NC2CC3CCC(C2)N3C)c2ccccc2n1 (stereo not drawn) | 19 |  |  | 
6 | CCCCCCOc1cc(C(=O)OC2CC3CCC(C2)N3C)c2ccccc2n1 (stereo not drawn) | 3.2 | 7.68 |  | 
7 | CCCCn1c(=O)c(CC)c(C(=O)OC2CC3CCC(C2)N3C)c2ccccc21 (stereo not drawn) | 160 |  |  | 
8 | CCn1c(=O)cc(C(=O)OC2CC3CCC(C2)N3C)c2ccccc21 (stereo not drawn) | 1.1 | 0.022 |  | 
9 | CCCCCn1c(=O)cc(C(=O)OC2CC3CCC(C2)N3C)c2ccccc21 (stereo not drawn) | 0.96 | 0.059 |  | 
10 | CCCCn1c(=O)cc(C(=O)NC2CC3CCC(C2)N3C)c2ccccc21 (stereo not drawn) | 60 |  |  | 
11 | CN1C2CCC1CC(OC(=O)c1ccnc3ccccc13)C2 (stereo not drawn) |  |  |  | 7.1
12 | CCCCn1c(=O)cc(C(=O)OC2CC3CCC(C2)N3C)c2cc(C)ccc21 (stereo not drawn) | 44 |  |  | 
13 | CN1C2CCC1CC(NC(=O)c1cc(=O)n(C)c3ccccc13)C2 (stereo not drawn) | > 100 |  |  | 
14 | CC(C)n1c(=O)cc(C(=O)OC2CC3CCC(C2)N3C)c2ccccc21 (stereo not drawn) | 0.032 | 0.081 |  | 
15 | CN1C2CCC1CC(OC(=O)c1cc(O)nc3ccccc13)C2 (stereo not drawn) |  |  | 0.017 | 4.4
16 | CCCOc1cc(C(=O)NC2CC3CCC(C2)N3C)c2ccccc2n1 (stereo not drawn) | 42 |  |  | 
17 | CCCCn1c(=O)cc(C(=O)OC2CC3CCC(C2)N3C)c2ccccc21 (stereo not drawn) | 0.68 | 0.041 |  | 
18 | CCCCOc1cc(C(=O)OC2CC3CCC(C2)N3C)c2ccccc2n1 (stereo not drawn) | 0.39 | 0.2 |  | 

Row | Compound | Ki [1] [nM] | ED50 [2] [mg/kg] | ED50 [3] [mg/kg] | Ki [4] [nM]
19 | COc1cc(C(=O)OC2CC3CCC(C2)N3C)c2ccccc2n1 (stereo not drawn) | 0.58 | 5.64 |  | 
20 | CCCn1c(=O)cc(C(=O)NC2CC3CCC(C2)N3C)c2ccccc21 (stereo not drawn) | 67 |  |  | 
21 | CN1C2CCC1CC(OC(=O)c1cc(=O)n(C)c3ccccc13)C2 (stereo not drawn) | 2.6 | 0.18 |  | 
22 | CCCOc1cc(C(=O)OC2CC3CCC(C2)N3C)c2ccccc2n1 (stereo not drawn) | 0.32 | 6.78 |  | 
23 | CC(C)Cn1c(=O)cc(C(=O)OC2CC3CCC(C2)N3C)c2ccccc21 (stereo not drawn) | 0.47 | 0.069 |  | 
24 | CCCCN1C(=O)CC(C(=O)OC2CC3CCC(C2)N3C)c2ccccc21 (stereo not drawn) | 8.7 |  |  | 
25 | CCCCCOc1cc(C(=O)OC2CC3CCC(C2)N3C)c2ccccc2n1 (stereo not drawn) | 0.86 | 1.13 |  | 
26 | CC(C)Oc1cc(C(=O)NC2CC3CCC(C2)N3C)c2ccccc2n1 (stereo not drawn) | 53 |  |  | 
27 | CCCn1c(=O)cc(C(=O)OC2CC3CCC(C2)N3C)c2ccccc21 (stereo not drawn) | 0.45 | 0.33 |  | 
28 | CCCCCCn1c(=O)cc(C(=O)OC2CC3CCC(C2)N3C)c2ccccc21 (stereo not drawn) | 1.1 |  |  | 
29 | CN1C2CCC1CC(OC(=O)c1cc(=O)n(-c3ccccc3)c3ccccc13)C2 (stereo not drawn) | 0.51 | 0.044 |  | 
30 | CN1C2CCC1CC(OC(=O)c1cc(=O)n(Cc3ccccc3)c3ccccc13)C2 (stereo not drawn) | 1.3 |  |  | 
31 | CN1C2CCC1CC(NC(=O)c1cc(O)nc3ccccc13)C2 (stereo not drawn) | > 100 |  |  | 
32 | CCOc1cc(C(=O)OC2CC3CCC(C2)N3C)c2ccccc2n1 (stereo not drawn) | 0.88 | 0.07 |  | 
33 | CCCCn1c(=O)c(CC)c(C(=O)NC2CC3CCC(C2)N3C)c2ccccc21 (stereo not drawn) | > 100 |  |  | 
34 | CC(C)CCn1c(=O)cc(C(=O)OC2CC3CCC(C2)N3C)c2ccccc21 (stereo not drawn) | 1.5 | 0.059 |  | 
35 | CC(C)Oc1cc(C(=O)OC2CC3CCC(C2)N3C)c2ccccc2n1 (stereo not drawn) | 0.31 | 1.62 |  | 
